Assay outcomes: PubChem BioAssay, several laboratories
XiGFP reactiv: reactivates the inactive X chromosome in mouse fibroblasts; XiGFP mouse fibroblasts, % GFP-positive cells imaging, 3 d; cells co-treated with 5-aza-dC sensitizer; scaled so ellipticine positive control = 100%; activation, % at 7.58 µM; 360,000 tested, 0.055% active; AID 743238;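 active = mean normalized replicate activation at least 10% and every replicate at or above 10%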;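 also: 0% = median of on-plate neutral control wells and 100% = ellipticine 6 µM median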
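Assay system: SV40-immortalized XiGFP fibroblast cells, line 68-5-11; buffer or medium: DMEM plus 5-aza-dC sensitizer; compound: one concentration, pinned; timing: compounds 3 days, fix/stain 15 min at room temperature; benchmarks: positive control ellipticine, 6 µM final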
Rin1 Abl inh: human Rin1-Abl interaction inhibition; TR-FRET Rin1/Abl binding, biochemical; inhibition, % at 7.35 µM; 360,000 tested, 0.4% active; AID 588664; in the data active = inhibition above about 5%, passing the limit was not always enough
NadD block: blocks S. aureus nicotinate mononucleotide adenylyltransferase. purified NadD enzyme, colorimetric absorbance read-out. 360,000 tested, 0.78% active. inhibition, % at 20 µM. AID 602399; in the data active = inhibition above about 26%
Rpn11 block: inhibitors of human proteasome Rpn11; human 26S proteasome, Ub4-pepOG fluorescence polarization; 20S core pre-blocked with epoxomicin; inhibition, % at 20 µM; 360,000 tested, 0.59% active;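 active = inhibition at 20 µM, scaled to each plate's controls, above about 33%, limit read from the data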
ABHD5-PLIN5 inh: ABHD5-PLIN5 protein interaction inhibition | 360,000 tested, 0.78% active | Q00G26+Q8WTS1 | inhibition, % at 4 µM | Split G. princeps luciferase complementation, luminescence, 4 h;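 active = inhibition above the mean inhibition across every tested compound plus 3 SD, cut at about 22% in these data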;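 also: 0% = DMSO only wells and the 100% control is not disclosed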
Target sequence (Q00G26 whole entry, looked up): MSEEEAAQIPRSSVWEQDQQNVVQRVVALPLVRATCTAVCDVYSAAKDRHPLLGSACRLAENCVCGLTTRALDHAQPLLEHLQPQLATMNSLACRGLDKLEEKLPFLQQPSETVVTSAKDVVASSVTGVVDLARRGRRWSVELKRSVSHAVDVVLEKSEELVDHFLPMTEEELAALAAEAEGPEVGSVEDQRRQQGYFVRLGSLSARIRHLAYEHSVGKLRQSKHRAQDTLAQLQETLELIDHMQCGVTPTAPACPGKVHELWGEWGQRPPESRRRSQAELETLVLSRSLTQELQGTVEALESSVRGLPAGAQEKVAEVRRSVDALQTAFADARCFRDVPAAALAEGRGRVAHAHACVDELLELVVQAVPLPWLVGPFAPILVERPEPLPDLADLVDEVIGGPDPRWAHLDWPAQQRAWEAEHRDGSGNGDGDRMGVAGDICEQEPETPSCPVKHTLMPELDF
Target sequence (Q8WTS1 whole entry, looked up): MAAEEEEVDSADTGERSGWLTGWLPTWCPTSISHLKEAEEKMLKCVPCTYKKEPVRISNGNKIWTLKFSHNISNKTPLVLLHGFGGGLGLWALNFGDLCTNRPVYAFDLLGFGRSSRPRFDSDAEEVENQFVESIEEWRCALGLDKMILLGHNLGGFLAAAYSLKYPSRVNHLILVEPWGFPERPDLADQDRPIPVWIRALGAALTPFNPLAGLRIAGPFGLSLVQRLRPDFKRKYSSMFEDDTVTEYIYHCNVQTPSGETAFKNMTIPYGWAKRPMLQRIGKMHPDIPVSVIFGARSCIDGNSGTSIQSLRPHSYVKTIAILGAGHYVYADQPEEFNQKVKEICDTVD
Rin1-Abl confirm: confirmation of inhibitors of human Rin1-Abl interaction; 1,300 tested, 49% active; AID 602124; shares compounds with Rin1 Abl inh; TR-FRET Rin1-Abl binding, purified proteins; inhibition, % at 7.35 µM
GFP quencher: GFP fluorescence interference artifact. shares compounds with Rin1 Abl inh. inhibitors/quenchers counterscreen. inhibition, % at 6.75 µM. 1,300 tested, 8.5% active;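 also: ABL1-eGFP fusion protein alone without its partner RIN1-SBP; 0% = protein with vehicle and 100% = wells lacking protein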
GFP quench DR: GFP fluorescence interference dose response. 230 tested, under 10 active. GFP fluorescence interference/quenching counterscreen. shares compounds with Rin1 Abl inh. AID 602182. IC50, µM; call rule not given here;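 also: ABL1-eGFP fusion protein alone without its RIN1 binding partner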
The depositor's hits bear a star; · = no result given. Rows were chosen to be rich in hits. Some 1.9% of all compounds tested hit in one or more screens of this group. Rule as the data show it, unless noted: active = inhibition above about 6.5%; inactive = the rest.

SMILES	XiGFP reactiv	Rin1 Abl inh	NadD block	Rpn11 block	ABHD5-PLIN5 inh	Rin1-Abl confirm	GFP quencher	others
Cc1ccc(-n2c(SCC(=O)N3CCCc4ccccc43)nnc2-c2cccnc2)c(C)c1	0	8.7*	5	17	-1	13*	0
CN(Cc1c(C(=O)N/N=C/c2ccccc2)nnn1-c1nonc1N)c1ccccc1	0	-3	11	2	-7	·	·
CC(=O)Nc1ccc(S(=O)(=O)N2CCC(C(=O)NCCC(=O)Nc3nccs3)CC2)cc1	0	11*	-3	-1	-2	6	0
C[C@@H]1CN([C@H](C)CO)C(=O)c2cccc(NC(=O)c3nc4ccccc4s3)c2O[C@@H]1CN(C)Cc1ccncc1	0	·	·	·	·	·	·
CN1/C(=C\C=N\NC(=O)c2cccnc2)C(C)(C)c2ccccc21	0	-1	-5	4	5	·	·
CCN1CCN(Cc2oc(CO)cc(=O)c2O)CC1	·	5.0*	3	-1	1	1	-1
COc1ccc(CN(C)C[C@H]2OCCCC[C@@H](C)Oc3ccc(NC(=O)NC(C)C)cc3C(=O)N([C@@H](C)CO)C[C@H]2C)cc1	0	·	·	·	·	·	·
C[C@@H]1CN(C)C(=O)Cc2cc(NS(C)(=O)=O)ccc2O[C@@H]1CN(C)C	0	·	·	·	·	·	·
CCOc1ccc(C(=O)OCC(=O)Nc2ccc(SC(F)F)cc2)cc1OCC	0	8.1*	-2	3	-3	-1	0
COc1ccc(NC(=O)N[C@H]2CC[C@H](CCNS(=O)(=O)c3ccccc3F)O[C@@H]2CO)cc1	0	·	·	·	·	·	·
O=C(CCN1C(=O)S/C(=C\c2ccccc2)C1=O)Nc1ccc(O)cc1C(=O)O	0	5	-6	-22	8	·	·
Cc1ccc(-c2nnc(N3CCN(C(=O)c4cccs4)CC3)c3ccccc23)cc1	0	6.3*	6	2	3	3	-1
CO[C@@H]1CN(C)C(=O)c2ccc(NC(=O)Nc3ccccc3Cl)cc2OC[C@@H](C)N(Cc2ccccc2C(=O)O)C[C@H]1C	0	·	·	·	·	·	·
Cc1ccc(C(C[N+](=O)[O-])c2c(C)[nH]n(-c3ccccc3)c2=O)cc1 (stereo unspecified)	0	6.0*	1	-8	-19	2	-1
COCCNC(=O)CS(=O)Cc1nc(-c2ccccc2C)oc1C (stereo unspecified)	0	12*	-5	6	17	-1	1
COc1ccc(CN=CC2=C(O)CNC2=O)cc1	·	34*	1	0	-2	43*	0
O=C1N(c2cccc(Cl)c2)C(c2ccccc2)N2CCCN12 (stereo unspecified)	0	17*	2	0	13	24*	-1	GFP quench DR=>68
c1ccc2c(c1)c1cccc3ccc4cccc2c4c31	·	8.2*	1	2	7	4	0
O=C(c1ccccc1)N1CCN(c2ccc(NCc3ccc4c(c3)OCO4)cc2)CC1	0	12*	0	8	-1	12*	-1
C=C1c2cccc(O)c2C(=O)C2C(=O)[C@]3(O)C(=O)C(C(N)=O)C(=O)[C@@H](N(C)C)[C@@H]3[C@@H](O)[C@H]12 (stereo partly specified)	0	33*	10	22	6	4	3
CO[C@H]1CN(C)C(=O)c2ccc(NC(=O)NC(C)C)cc2OC[C@@H](C)N(CCC(F)(F)F)C[C@H]1C	0	·	·	·	·	·	·
CN1CCN(C(=O)CN(C2CCCCC2)S(=O)(=O)c2ccccc2)CC1	0	-1	-4	6	-1	·	·
O=C(NCc1n[nH]c(=S)n1-c1ccccc1)c1ccc(S(=O)(=O)N2CCOCC2)cc1	·	1	-4	-2	-3	·	·
C=CCn1c(C)nnc1SCC(=O)Nc1nc(C)c(C(=O)N(C)C)s1	0	13*	0	-2	-1	0	0
Oc1ccc(/C=N/Nc2ncnc3c2ncn3Cc2ccccc2)cc1O	0	12*	39*	-57	12	11*	9.1*
SMILES	XiGFP reactiv	Rin1 Abl inh	NadD block	Rpn11 block	ABHD5-PLIN5 inh	Rin1-Abl confirm	GFP quencher	others
CC(=O)N(C[C@@H]1[C@@H](c2ccc(C3=CCCC3)cc2)[C@@H](CO)N1CC1CC1)C(C)C	0	·	·	·	·	·	·
COc1cc(CN2CC3(CCN(C)CC3)c3c([nH]c4cc(OC)ccc34)[C@@H]2CO)cc(OC)c1	0	·	·	·	·	·	·
Cc1nnc(SCc2nc3ccccc3[nH]2)s1	·	18*	2	-2	-3	29*	-1	GFP quench DR=>68
O=S(=O)(Nc1ccc(O)c2ncccc12)c1ccccc1F	0	13*	14	-1	-17	3	5
CCOC(=O)Cc1csc(NC(=O)c2cc(=O)c3ccccc3o2)n1	0	-3	-1	5	17	·	·
O=C(Cc1ccc(NC(=O)C2CCN(C(=O)C3CCCC3)CC2)cc1)Nc1cccc(C(=O)N2CCCCC2)c1	0	17*	13	-1	7	17*	0	GFP quench DR=>68
Cc1cccc(C(=O)N2CCCC(CCC(=O)N3CCN(c4ccccn4)CC3)C2)c1 (stereo unspecified)	0	8.8*	-4	-2	-2	5	-1
CCCC(=O)Nc1ccc2c(c1)OC[C@@H](C)N(C(=O)c1ccncc1)C[C@H](C)[C@@H](OC)CN(C)C2=O	0	·	·	·	·	·	·
O=C(/C=C/c1ccco1)c1ccccc1O	0	-3	1	4	8	·	·
